Data published in article PMC7442708 (SLAS discovery : advancing life sciences R & D, 2020).

Legend:
JURKAT cells = test: cell proliferation, cellular ATP; type: cell-based; settings: 36 hours; compared to CCRF-CEM, DND-41 and CUTLL1
Procedure, shortened: (§1)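 T-ALL cell lines exposed to test compound for 36 h; MOLT-4 grown in RPMI 1640 with 15% FBS. Cellular ATP measured by CellTiter-Glo luminescence as an index of metabolically active cells. Proliferation expressed relative to DMSO control; mean ± SEM, N = 3.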

[1] = target: RBPJ occupancy (RBPJ-DNA interactions in cells) (Homo sapiens, UniProt Q06330); test: anti-RBPJ ChIP-qPCR in NICD-transfected HEK293T cells; type: cell-based; settings: 2.5 μM, 24 hours
Chain of RBPJ occupancy (RBPJ-DNA interactions in cells) (Homo sapiens, UniProt Q06330) (Q06330 whole entry): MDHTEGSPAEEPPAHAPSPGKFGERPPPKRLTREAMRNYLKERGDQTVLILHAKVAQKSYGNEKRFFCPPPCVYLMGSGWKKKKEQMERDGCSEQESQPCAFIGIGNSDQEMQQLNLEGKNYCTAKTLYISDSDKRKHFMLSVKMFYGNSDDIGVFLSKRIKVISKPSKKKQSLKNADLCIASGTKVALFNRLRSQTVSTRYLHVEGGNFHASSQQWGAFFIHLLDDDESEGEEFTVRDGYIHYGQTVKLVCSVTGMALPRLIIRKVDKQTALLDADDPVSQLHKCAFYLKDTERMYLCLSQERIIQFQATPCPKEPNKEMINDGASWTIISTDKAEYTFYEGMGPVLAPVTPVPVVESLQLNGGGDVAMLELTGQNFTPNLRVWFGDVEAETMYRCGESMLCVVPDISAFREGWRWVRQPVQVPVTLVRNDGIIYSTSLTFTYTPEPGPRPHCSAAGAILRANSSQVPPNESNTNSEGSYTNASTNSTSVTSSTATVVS
Procedure, shortened: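 HEK293T cells (DMEM, 10% FBS) co-transfected with Flag-NICD and 4xRBPJ-firefly luciferase. About 4 million cells were fixed and sonicated on ice (12 cycles, 30 s on/90 s off, 40% amplitude). ChIP used polyclonal anti-RBPJ (FC31, 1:100) with protein A-agarose. SYBR green qPCR; mean ± SEM, N = 3.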

CCRF-CEM cells = test: cell proliferation, cellular ATP; type: cell-based; settings: 36 hours
Procedure, shortened: (§2)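 Cells kept in RPMI 1640 with 15% FBS (CCRF-CEM, DND-41) and exposed to test compound for 36 h. Cellular ATP was measured by CellTiter-Glo luminescence as an index of metabolically active cells. Proliferation is expressed relative to DMSO control; mean ± SEM, N = 3.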

TALL-1 cells = test: cell proliferation, cellular ATP; type: cell-based; settings: 96 hours; compared to JURKAT
Procedure, shortened: (§3)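 HPB-ALL and TALL-1 cells (DSMZ), grown in RPMI 1640 with 15% FBS. Exposed to varying amounts of test compound for 96 h, a longer exposure chosen because these lines divide more slowly. Metabolically active cells measured as cellular ATP by CellTiter-Glo luminescence. Proliferation expressed relative to DMSO control; mean ± SEM, N = 3.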

HPB-ALL cells = test: cell proliferation, cellular ATP; type: cell-based; settings: 96 hours; compared to JURKAT
Procedure, shortened: as §3

MOLT4 cells = test: cell proliferation, cellular ATP; type: cell-based; settings: 36 hours
Procedure, shortened: as §1

CUTLL1 cells = test: cell proliferation, cellular ATP; type: cell-based; settings: 36 hours
[2] = tested on: Notch-dependent transcription; test: dual luciferase reporter assay; type: cell-based; settings: TK-Renilla luciferase control reporter (Table S1)
[3] = tested on: Notch target genes HEY1 and HES1; test: RT-qPCR of endogenous gene expression in NICD-transfected HEK293T cells; type: cell-based; settings: 2.5 μM, 24 hours; normalized to beta actin
Procedure, shortened: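 Total RNA extracted with TRIzol; cDNA reverse-transcribed from 1 μg RNA. Transcripts quantified by SYBR-based real-time PCR, normalized to beta-actin, and analyzed by the ΔΔCt method.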

[4] = target: RBPJ occupancy (RBPJ-DNA interactions in cells) (Mus musculus, UniProt P31266); test: anti-RBPJ ChIP-qPCR in F9 cells; type: cell-based, murine; settings: 2.5 μM, 24 hours
Chain of RBPJ occupancy (RBPJ-DNA interactions in cells) (Mus musculus, UniProt P31266) (P31266 whole entry): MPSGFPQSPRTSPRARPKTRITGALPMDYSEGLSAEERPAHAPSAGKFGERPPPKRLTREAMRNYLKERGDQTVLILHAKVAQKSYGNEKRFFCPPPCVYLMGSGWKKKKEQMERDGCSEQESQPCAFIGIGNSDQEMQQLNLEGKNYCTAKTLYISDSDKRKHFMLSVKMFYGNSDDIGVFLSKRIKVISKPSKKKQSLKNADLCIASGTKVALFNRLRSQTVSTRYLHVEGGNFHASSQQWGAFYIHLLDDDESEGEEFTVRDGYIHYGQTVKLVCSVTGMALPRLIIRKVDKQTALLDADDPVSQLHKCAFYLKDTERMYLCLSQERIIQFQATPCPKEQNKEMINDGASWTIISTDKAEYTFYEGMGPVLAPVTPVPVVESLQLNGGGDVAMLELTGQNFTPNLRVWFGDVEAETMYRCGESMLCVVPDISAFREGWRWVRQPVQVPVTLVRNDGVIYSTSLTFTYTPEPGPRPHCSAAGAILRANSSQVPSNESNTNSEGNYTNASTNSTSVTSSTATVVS
Procedure, shortened: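 Murine F9 cells, grown in DMEM with 10% FBS, exposed to 2.5 µM test compound for 24 h. About 4 million cells fixed; chromatin sonicated on ice for 12 cycles (30 s on/90 s off, 40% amplitude). ChIP with polyclonal anti-RBPJ (1:100) and protein A-agarose in 500 μL. Enriched DNA quantified by SYBR green real-time PCR; Actin B serves as negative region. Mean ± SEM, N = 3.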

DND-41 cells = test: cell proliferation, cellular ATP; type: cell-based; settings: 36 hours
Procedure, shortened: as §2

HES1 and HEY1 = settings: cited from earlier work
KOPT-K1 cells = settings: compared to JURKAT; cited from earlier work
[5] = tested on: patient-derived xenograft models; settings: cited from earlier work
[6] = site occupied in part through CTCF

CC(=O)OC[C@H]1O[C@@H]([S-])[C@H](OC(C)=O)[C@@H](OC(C)=O)[C@@H]1OC(C)=O.CCP(CC)CC.[Au+] [auranofin, Auranofin]
sensitivity of proliferation (cellular ATP) (JURKAT cells): most resistant
RBPJ occupancy at the endogenous HES1 promoter [1]: decreased RBPJ occupancy at these sites significantly
RBPJ occupancy at the endogenous HEY1 promoter [1]: decreased RBPJ occupancy at these sites significantly
sensitivity of proliferation (cellular ATP) (CCRF-CEM cells): significantly more sensitive to auranofin than MOLT-4
proliferation (cellular ATP) (TALL-1 cells): decreased the proliferation
proliferation (cellular ATP) (HPB-ALL cells): decreased the proliferation
sensitivity of proliferation (cellular ATP) (MOLT4 cells): more sensitive to auranofin than JURKAT
sensitivity of proliferation (cellular ATP) (CUTLL1 cells): significantly more sensitive to auranofin than JURKAT
transcription from the TK promoter [2]: decreases transcription from the TK promoter
expression of HES1 [3]: significantly decreased
expression of HEY1 [3]: significantly decreased
expression of Notch-independent TCERG1 [3]: remained unchanged
RBPJ occupancy at the HES1 promoter ([4]; direct RBPJ binding site): decreased RBPJ occupancy
RBPJ occupancy at the ZFP334 promoter ([4]; direct RBPJ binding site): decreased RBPJ occupancy
RBPJ occupancy at NANOG [4, 6]: not effectively disrupted
RBPJ occupancy at NAPRT1 [4, 6]: not effectively disrupted
sensitivity of proliferation (cellular ATP) (DND-41 cells): significantly more sensitive to auranofin than JURKAT

Cn1nccc1-c1ccc(C(N)=O)c(Oc2ccccc2F)c1 [RIN1]
expression of the classic Notch targets HES1 and HEY1 (HES1 and HEY1): increases the expression
sensitivity of Notch-addicted KOPT-K1 cells (KOPT-K1 cells): as sensitive to RIN1 than Notch-independent JURKAT cells

CCOC(=O)COc1ccc(/C=C2\SC(=S)NC2=O)cc1OC [IMR-1]
tumor growth [5]: impairs tumor growth

C[C@H](NC(=O)Cc1cc(F)cc(F)c1)C(=O)N[C@H](C(=O)OC(C)(C)C)c1ccccc1 [DAPT]
expression of the classic Notch targets HES1 and HEY1 (HES1 and HEY1): decreases the expression
